In paper PMC9924312 (Asian Pacific Journal of Cancer Prevention : APJCP, 2022):

What was measured:
neuroblastoma SH-SY5Y = assay: MTT antiproliferative assay, 72 h exposure; type: cell-based, human
Procedure, shortened: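 SH-SY5Y cells were kept in 1:1 EMEM/F12 with 10% FBS at 37°C under 5% CO2. After trypsin/EDTA detachment and trypan-blue counting, cells were plated in 96-well format and allowed 24 h to attach. They were then incubated ±test compound for 72 h. IC50 was derived from a logarithmic trend line of the cytotoxicity plots.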

[1] = system: dermal fibroblasts (BJ ATCC CRL-2522); assay: MTT antiproliferative assay on normal cells, 72 h exposure; type: cell-based, human; conditions: read-out: IC50 Fibroblast
Procedure, shortened: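 Human BJ dermal fibroblasts were grown in DMEM at 37°C under humidified 5% CO2. Cells were detached with 0.25% trypsin/0.53 mM EDTA, counted by trypan blue, seeded in 96-well plates and left 24 h to attach, then exposed to test compound or no drug for 72 h. IC50 was taken from a logarithmic trend line.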

IC50 (neuroblastoma SH-SY5Y; read-out: IC50 SH-SY5Y, MTT, 72 h): 1060 ± 190 nM
Compound: CC(=O)O.CCN(CC)CC[n+]1ccc2c(C)c3[nH]c4ccc(O)cc4c3c(C)c2c1 [Compound 3]
% SH-SY5Y 10µM (percentage inhibition) (neuroblastoma SH-SY5Y; 10 µM, 72 h exposure): 74.22 ± 0.025%
% SH-SY5Y 50µM (percentage inhibition) (neuroblastoma SH-SY5Y; 50 µM, 72 h exposure): 78.23 ± 0.057%
IC50 [1]: 303 ± 1 nM
